Key:
THP-1 cells = experiment: Cellular uptake and metabolism of α-MG; assay type: in vitro ADME, human; conditions: 24 h after addition of α-MG, control cultures; nd: not detected
Summary of the method: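 THP-1 monocytes were differentiated with 100 nM PMA for 48 h, then exposed 24 h to 5.2 μM compound (DMSO stock into 10% FBS medium). Activated cultures were pre-exposed to 5 ng/mL LPS for 4 h and washed with PBS. Spent medium and cells were collected separately, extracted and analysed by RP-HPLC for free and glucuronidated/sulfated xanthones. Amounts are % of initial compound; mean ± SD, n ≥ 5.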

HepG2 cells = experiment: Cellular uptake and metabolism of α-MG; assay type: in vitro ADME, human; conditions: 24 h after addition of α-MG, control cultures; nd: not detected
Summary of the method: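 HepG2 monolayers, 2 days post-confluence, received 9.0 μM compound as a DMSO stock added to 10% FBS medium for 24 h. Activated cultures had 10 ng/mL TNF-α for 4 h and a PBS wash first. Medium and cells were collected separately, extracted and analysed by RP-HPLC for free and glucuronidated/sulfated xanthones. Quantification used retention time, UV spectrum and five-point standard curves, as % of initial amount; mean ± SD, n ≥ 5.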

Caco-2 cells = experiment: Cellular uptake, metabolism and transport of α-MG on Transwell inserts; assay type: in vitro ADME, human; conditions: 24 h after addition of α-MG, control cultures; nd: not detected
Summary of the method: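 Caco-2 cells were differentiated 21–25 days post-confluence on Transwell inserts. Compound (12 μM) in Tween 40 micelles was added apically for 24 h. Activated cultures had 5 ng/mL IL-1β for 4 h, then a PBS wash. Apical medium, basolateral medium and cell monolayer were collected separately and analysed by RP-HPLC for free and conjugated xanthones. Amounts are % of initial compound; mean ± SD, n ≥ 5.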

[1] = tested on: LPS-induced production of NO in RAW 264.7 cells; experiment: LPS-induced production of NO; assay type: cell-based, murine; conditions: Mus musculus, RAW264.7, read-out: inhibition of LPS-induced production of NO
Summary of the method: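 RAW 264.7 cells, 2 days post-confluence, were pretreated 2 h with compound (DMSO stock into 10% FBS medium). They were then stimulated 16 h with 5 ng/mL E. coli O111:B4 LPS. NO production was estimated as medium nitrite by the Griess reaction.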

Structure (SMILES): COc1c(O)cc2oc3cc(O)c(CC=C(C)C)c(O)c3c(=O)c2c1CCC(C)(C)O [garcinone D]
- intracellular xanthone, THP-1 (THP-1 cells): 66 ± 2 pmol/dish

Structure (SMILES): COc1c(O)cc2oc3cc4c(c(O)c3c(=O)c2c1CC=C(C)C)C=CC(C)(C)O4 [9-hydroxycalabaxanthone]
- intracellular xanthone, HepG2 (HepG2 cells): 44 ± 5 pmol/dish
- intracellular xanthone, Caco-2 (Caco-2 cells): 100 ± 17 pmol/dish

Structure (SMILES): COC(=O)[C@@H](N)CCCNC(N)=N[N+](=O)[O-] [L-NAME, reference compound]
- inhibition at 200 µM [1]: 30%

Reference: paper PMC3793015 (Journal of agricultural and food chemistry, 2013)
